Assay results as given in PMC6209313 (Molecular Pharmaceutics, 2018).
Values after ≈ are worked out from the molar mass of the structure shown.

assay: Dose number; type: physicochemical; conditions: 80% loading, lipid-rich LBFs after digestion; maximum-value of 0.5 observed

Row | SMILES | Do value
1 | C(=C\c1ccccc1)/CN1CCN(C(c2ccccc2)c2ccccc2)CC1 [Cinnarizine] | ≤ 1
2 | O=C(CCCN1CCC(O)(c2ccc(Cl)cc2)CC1)c1ccc(F)cc1 [Haloperidol] | ≤ 1
3 | CC(=O)N1CCN(c2ccc(OCC3COC(Cn4ccnc4)(c4ccc(Cl)cc4Cl)O3)cc2)CC1 (stereo not shown) [Ketoconazole] | ≤ 1

same assay, conditions: IIIA-LC, 80% of maximum drug load, 45 mL digestion medium

Row | SMILES | Do 80%
4 | C(=C\c1ccccc1)/CN1CCN(C(c2ccccc2)c2ccccc2)CC1 [Cinnarizine] | 0.2
5 | C#C[C@]1(O)CC[C@H]2[C@@H]3CCC4=Cc5oncc5C[C@]4(C)[C@H]3CC[C@@]21C [Danazol] | 4.9
6 | CCOC(=O)C1=C(C)NC(C)=C(C(=O)OC)C1c1cccc(Cl)c1Cl (stereo not shown) [Felodipine] | 6.8
7 | COC1=CC(=O)C[C@@H](C)[C@]12Oc1c(Cl)c(OC)cc(OC)c1C2=O [Griseofulvin] | 1.4
8 | O=C(CCCN1CCC(O)(c2ccc(Cl)cc2)CC1)c1ccc(F)cc1 [Haloperidol] | 0.0
9 | COc1ccc2c(c1)c(CC(=O)O)c(C)n2C(=O)c1ccc(Cl)cc1 [Indomethacin] | 0.7
10 | CC(=O)N1CCN(c2ccc(OCC3COC(Cn4ccnc4)(c4ccc(Cl)cc4Cl)O3)cc2)CC1 (stereo not shown) [Ketoconazole] | 0.2
11 | O=C(Nc1ccc([N+](=O)[O-])cc1Cl)c1cc(Cl)ccc1O [Niclosamide] | 14.5

same assay, conditions: IIIB-MC, 80% of maximum drug load, 45 mL digestion medium

Row | SMILES | Do 80%
12 | C(=C\c1ccccc1)/CN1CCN(C(c2ccccc2)c2ccccc2)CC1 [Cinnarizine] | 0.5
13 | C#C[C@]1(O)CC[C@H]2[C@@H]3CCC4=Cc5oncc5C[C@]4(C)[C@H]3CC[C@@]21C [Danazol] | 9.5
14 | CCOC(=O)C1=C(C)NC(C)=C(C(=O)OC)C1c1cccc(Cl)c1Cl (stereo not shown) [Felodipine] | 9.1
15 | COC1=CC(=O)C[C@@H](C)[C@]12Oc1c(Cl)c(OC)cc(OC)c1C2=O [Griseofulvin] | 2.9
16 | O=C(CCCN1CCC(O)(c2ccc(Cl)cc2)CC1)c1ccc(F)cc1 [Haloperidol] | 0.1
17 | COc1ccc2c(c1)c(CC(=O)O)c(C)n2C(=O)c1ccc(Cl)cc1 [Indomethacin] | 1.6
18 | CC(=O)N1CCN(c2ccc(OCC3COC(Cn4ccnc4)(c4ccc(Cl)cc4Cl)O3)cc2)CC1 (stereo not shown) [Ketoconazole] | 0.5
19 | O=C(Nc1ccc([N+](=O)[O-])cc1Cl)c1cc(Cl)ccc1O [Niclosamide] | 54.6

same assay, conditions: IIIB-MC, applied drug load during in vitro lipolysis

Row | SMILES | lipolysis Do
20 | C#C[C@]1(O)CC[C@H]2[C@@H]3CCC4=Cc5oncc5C[C@]4(C)[C@H]3CC[C@@]21C [Danazol] | 4.8
21 | CCOC(=O)C1=C(C)NC(C)=C(C(=O)OC)C1c1cccc(Cl)c1Cl (stereo not shown) [Felodipine] | 9.1
22 | O=C(Nc1ccc([N+](=O)[O-])cc1Cl)c1cc(Cl)ccc1O [Niclosamide] | 11.1

same assay, conditions: IV, 80% of maximum drug load, 45 mL digestion medium

Row | SMILES | Do 80%
23 | C(=C\c1ccccc1)/CN1CCN(C(c2ccccc2)c2ccccc2)CC1 [Cinnarizine] | 2.1
24 | C#C[C@]1(O)CC[C@H]2[C@@H]3CCC4=Cc5oncc5C[C@]4(C)[C@H]3CC[C@@]21C [Danazol] | 13.5
25 | CCOC(=O)C1=C(C)NC(C)=C(C(=O)OC)C1c1cccc(Cl)c1Cl (stereo not shown) [Felodipine] | 11.1
26 | COC1=CC(=O)C[C@@H](C)[C@]12Oc1c(Cl)c(OC)cc(OC)c1C2=O [Griseofulvin] | 4.6
27 | O=C(CCCN1CCC(O)(c2ccc(Cl)cc2)CC1)c1ccc(F)cc1 [Haloperidol] | 0.4
28 | COc1ccc2c(c1)c(CC(=O)O)c(C)n2C(=O)c1ccc(Cl)cc1 [Indomethacin] | 2.4
29 | CC(=O)N1CCN(c2ccc(OCC3COC(Cn4ccnc4)(c4ccc(Cl)cc4Cl)O3)cc2)CC1 (stereo not shown) [Ketoconazole] | 1.4
30 | O=C(Nc1ccc([N+](=O)[O-])cc1Cl)c1cc(Cl)ccc1O [Niclosamide] | 55.8

assay: In vitro lipolysis of drug-loaded IIIB-MC, quantification of precipitated drug; type: physicochemical; conditions: 60 min of digestion

Row | SMILES | degree of precipitated drug
31 | COC1=CC(=O)C[C@@H](C)[C@]12Oc1c(Cl)c(OC)cc(OC)c1C2=O [Griseofulvin] | 11%
32 | COc1ccc2c(c1)c(CC(=O)O)c(C)n2C(=O)c1ccc(Cl)cc1 [Indomethacin] | 2%

same assay, conditions: data not shown

Row | SMILES | precipitation during lipolysis at 80% loading
33 | COC1=CC(=O)C[C@@H](C)[C@]12Oc1c(Cl)c(OC)cc(OC)c1C2=O [Griseofulvin] | did not precipitate
34 | COc1ccc2c(c1)c(CC(=O)O)c(C)n2C(=O)c1ccc(Cl)cc1 [Indomethacin] | did not precipitate

assay: Maximum drug loading capacity; type: physicochemical; conditions: IIIA-LC, 37 °C, mean (sd)

Row | SMILES | maximum drug loading capacity (loading)
35 | C(=C\c1ccccc1)/CN1CCN(C(c2ccccc2)c2ccccc2)CC1 [Cinnarizine] | 34.5 (3.2) mg/g
36 | C#C[C@]1(O)CC[C@H]2[C@@H]3CCC4=Cc5oncc5C[C@]4(C)[C@H]3CC[C@@]21C [Danazol] | 16.4 (0.7) mg/g
37 | CCOC(=O)C1=C(C)NC(C)=C(C(=O)OC)C1c1cccc(Cl)c1Cl (stereo not shown) [Felodipine] | 75.4 (4.7) mg/g
38 | O=C(CCCN1CCC(O)(c2ccc(Cl)cc2)CC1)c1ccc(F)cc1 [Haloperidol] | 3.9 (1.2) mg/g
39 | COc1ccc2c(c1)c(CC(=O)O)c(C)n2C(=O)c1ccc(Cl)cc1 [Indomethacin] | 31.9 (1.1) mg/g
40 | CC(=O)N1CCN(c2ccc(OCC3COC(Cn4ccnc4)(c4ccc(Cl)cc4Cl)O3)cc2)CC1 (stereo not shown) [Ketoconazole] | 9.7 (1.2) mg/g
41 | O=C(Nc1ccc([N+](=O)[O-])cc1Cl)c1cc(Cl)ccc1O [Niclosamide] | 13.6 (0.4) mg/g

same assay, conditions: IIIB-MC, 37 °C, mean (sd)

Row | SMILES | maximum drug loading capacity (loading)
42 | C(=C\c1ccccc1)/CN1CCN(C(c2ccccc2)c2ccccc2)CC1 [Cinnarizine] | 41.8 (0.7) mg/g
43 | C#C[C@]1(O)CC[C@H]2[C@@H]3CCC4=Cc5oncc5C[C@]4(C)[C@H]3CC[C@@]21C [Danazol] | 38.8 (1.4) mg/g
44 | CCOC(=O)C1=C(C)NC(C)=C(C(=O)OC)C1c1cccc(Cl)c1Cl (stereo not shown) [Felodipine] | 176.2 (2.1) mg/g
45 | O=C(CCCN1CCC(O)(c2ccc(Cl)cc2)CC1)c1ccc(F)cc1 [Haloperidol] | 17.7 (1.2) mg/g
46 | COc1ccc2c(c1)c(CC(=O)O)c(C)n2C(=O)c1ccc(Cl)cc1 [Indomethacin] | 84.7 (3.5) mg/g
47 | CC(=O)N1CCN(c2ccc(OCC3COC(Cn4ccnc4)(c4ccc(Cl)cc4Cl)O3)cc2)CC1 (stereo not shown) [Ketoconazole] | 23.0 (1.0) mg/g
48 | O=C(Nc1ccc([N+](=O)[O-])cc1Cl)c1cc(Cl)ccc1O [Niclosamide] | 50.9 (1.6) mg/g

same assay, conditions: IV, 37 °C, mean (sd)

Row | SMILES | maximum drug loading capacity (loading)
49 | C(=C\c1ccccc1)/CN1CCN(C(c2ccccc2)c2ccccc2)CC1 [Cinnarizine] | 43.2 (1.7) mg/g
50 | C#C[C@]1(O)CC[C@H]2[C@@H]3CCC4=Cc5oncc5C[C@]4(C)[C@H]3CC[C@@]21C [Danazol] | 50.1 (1.2) mg/g
51 | CCOC(=O)C1=C(C)NC(C)=C(C(=O)OC)C1c1cccc(Cl)c1Cl (stereo not shown) [Felodipine] | 218.0 (9.3) mg/g
52 | O=C(CCCN1CCC(O)(c2ccc(Cl)cc2)CC1)c1ccc(F)cc1 [Haloperidol] | 21.5 (2.1) mg/g
53 | COc1ccc2c(c1)c(CC(=O)O)c(C)n2C(=O)c1ccc(Cl)cc1 [Indomethacin] | 121.3 (4.2) mg/g
54 | CC(=O)N1CCN(c2ccc(OCC3COC(Cn4ccnc4)(c4ccc(Cl)cc4Cl)O3)cc2)CC1 (stereo not shown) [Ketoconazole] | 29.9 (1.5) mg/g
55 | O=C(Nc1ccc([N+](=O)[O-])cc1Cl)c1cc(Cl)ccc1O [Niclosamide] | 80.7 (4.5) mg/g

assay: Acid/base/neutral class and ionization at the pH of lipolysis; type: physicochemical; conditions: pH 6.5

Row | SMILES | extent of ionization
56 | C(=C\c1ccccc1)/CN1CCN(C(c2ccccc2)c2ccccc2)CC1 [Cinnarizine] | 90%
57 | O=C(CCCN1CCC(O)(c2ccc(Cl)cc2)CC1)c1ccc(F)cc1 [Haloperidol] | 99%
58 | CC(=O)N1CCN(c2ccc(OCC3COC(Cn4ccnc4)(c4ccc(Cl)cc4Cl)O3)cc2)CC1 (stereo not shown) [Ketoconazole] | 42%

assay: not given; conditions: cited from earlier work

Row | SMILES | solid form of precipitate in previous in vitro lipolysis studies
59 | C#C[C@]1(O)CC[C@H]2[C@@H]3CCC4=Cc5oncc5C[C@]4(C)[C@H]3CC[C@@]21C [Danazol] | crystalline form

same assay, conditions: dispersion (dilution in bile) ref 13; cited from earlier work

Row | SMILES | solid form of precipitate during dispersion
60 | COc1ccccc1OCCNCC(O)COc1cccc2[nH]c3ccccc3c12 (stereo not shown) [Carvedilol] | crystalline form
61 | CCOC(=O)N1CCC(=C2c3ccc(Cl)cc3CCc3cccnc32)CC1 [Loratidine] | crystalline form

same assay, conditions: drug loaded into LBFs ref 41; cited from earlier work

Row | SMILES | solid form of precipitate in vitro and in vivo
62 | C#C[C@]1(O)CC[C@H]2[C@@H]3CCC4=Cc5oncc5C[C@]4(C)[C@H]3CC[C@@]21C [Danazol] | crystalline form
63 | CC(C)OC(=O)C(C)(C)Oc1ccc(C(=O)c2ccc(Cl)cc2)cc1 [Fenofibrate] | crystalline form

same assay, conditions: in vitro digestion of LBFs ref 11-17; cited from earlier work

Row | SMILES | solid form of precipitate during digestion
64 | COc1ccccc1OCCNCC(O)COc1cccc2[nH]c3ccccc3c12 (stereo not shown) [Carvedilol] | amorphous form
65 | C(=C\c1ccccc1)/CN1CCN(C(c2ccccc2)c2ccccc2)CC1 [Cinnarizine] | amorphous character or in a molecular dispersion with digestion components
66 | C#C[C@]1(O)CC[C@H]2[C@@H]3CCC4=Cc5oncc5C[C@]4(C)[C@H]3CC[C@@]21C [Danazol] | crystalline form
67 | CC(C)OC(=O)C(C)(C)Oc1ccc(C(=O)c2ccc(Cl)cc2)cc1 [Fenofibrate] | crystalline form
68 | CCOC(=O)N1CCC(=C2c3ccc(Cl)cc3CCc3cccnc32)CC1 [Loratidine] | crystalline form
69 | CCC(C)(C)C(=O)O[C@H]1C[C@@H](C)C=C2C=C[C@H](C)[C@H](CC[C@@H]3C[C@@H](O)CC(=O)O3)[C@H]21 [Simvastatin] | amorphous form
70 | Cc1c(Cl)cccc1Nc1ccccc1C(=O)O [Tolfenamic acid] | crystalline form

same assay, conditions: pH 4.0, 5.5, and 6.5 (ionized) ref 12; cited from earlier work

Row | SMILES | solid form of precipitated material
71 | C(=C\c1ccccc1)/CN1CCN(C(c2ccccc2)c2ccccc2)CC1 [Cinnarizine] | noncrystalline

same assay, conditions: pH 8.0 (unionized) ref 12; cited from earlier work

Row | SMILES | solid form of precipitated material
72 | C(=C\c1ccccc1)/CN1CCN(C(c2ccccc2)c2ccccc2)CC1 [Cinnarizine] | crystalline

assay: Drug solubility in lipolysis medium; type: physicochemical; conditions: IIIA-LC
Summary of the method: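 Placebo LBF digested in pH 6.5 buffer (2 mM Tris-maleate, 1.4 mM CaCl2·2H2O, 150 mM NaCl, FaSSIF 3.0 mM taurocholate/0.75 mM lecithin), 37 °C, porcine pancreatin. Media sampled at 10 min dispersion and 60 min digestion, lipase inhibited with 4-bromophenyl boronic acid, centrifuged. Supernatant shaken with excess crystalline drug at 37 °C, pH readjusted to 6.5. HPLC at 5 h and 24 h; value is mean of 24 h triplicates.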

Row | SMILES | solubility fold-increase between dispersion and digestion media
73 | C(=C\c1ccccc1)/CN1CCN(C(c2ccccc2)c2ccccc2)CC1 [Cinnarizine] | 6 fold
74 | O=C(CCCN1CCC(O)(c2ccc(Cl)cc2)CC1)c1ccc(F)cc1 [Haloperidol] | 11 fold
75 | CC(=O)N1CCN(c2ccc(OCC3COC(Cn4ccnc4)(c4ccc(Cl)cc4Cl)O3)cc2)CC1 (stereo not shown) [Ketoconazole] | 2 fold

same assay, conditions: dispersion medium of blank (placebo) LBF lipolysis, all LBFs, pH 6.5

Row | SMILES | solubility at 24 h
76 | COc1ccc2c(c1)c(CC(=O)O)c(C)n2C(=O)c1ccc(Cl)cc1 [Indomethacin] | 1500 to 1700 µg/mL (≈ 4.19 to 4.75 mM)
77 | O=C(Nc1ccc([N+](=O)[O-])cc1Cl)c1cc(Cl)ccc1O [Niclosamide] | < 80 µg/mL

assay: Solid state characterization of drug precipitate; type: physicochemical; conditions: IIIB-MC, 60 min of digestion, PLM and Raman
Summary of the method: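 Drug-loaded IIIB-MC (1.25 g in 45 mL medium, pH-stat 6.5, 37 °C) digested with pancreatin. The pellet at 60 min was imaged immediately by crossed-polarizer light microscopy. Raman used 785 nm at 400 mW over 100–1890 cm–1, with SNV baseline correction and blank-pellet background correction. References were crystalline drug, blank and drug-spiked blank pellets, and melt-quenched amorphous drug.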

Row | SMILES | solid form of precipitated drug in the pellet
78 | C#C[C@]1(O)CC[C@H]2[C@@H]3CCC4=Cc5oncc5C[C@]4(C)[C@H]3CC[C@@]21C [Danazol] | crystalline form
79 | CCOC(=O)C1=C(C)NC(C)=C(C(=O)OC)C1c1cccc(Cl)c1Cl (stereo not shown) [Felodipine] | crystalline and amorphous mixture
80 | COC1=CC(=O)C[C@@H](C)[C@]12Oc1c(Cl)c(OC)cc(OC)c1C2=O [Griseofulvin] | crystalline form
81 | COc1ccc2c(c1)c(CC(=O)O)c(C)n2C(=O)c1ccc(Cl)cc1 [Indomethacin] | crystalline and amorphous mixture
82 | O=C(Nc1ccc([N+](=O)[O-])cc1Cl)c1cc(Cl)ccc1O [Niclosamide] | hydrate form
